From ChEMBL document CHEMBL4346669, “Novel nannocystin A analogues as anticancer therapeutics: Synthesis, biological evaluations and structure-activity relationship studies” (Eur J Med Chem, 2019) come the findings set out here.

The source made the active and inactive calls. No cut-off for these calls is given here.

Test [1] relates to A-375. Put plainly: Antiproliferative activity against human A375 cells assessed as reduction in cell viability measured after 72 hrs by MTT assay. Format: functional, cell-based. Particulars: A-375, 72 h. The method, boiled down: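 Cells seeded at 5×10^3 per well and cultured overnight, then exposed for 72 h at 37 °C to six concentrations from 10 µM down to 0.0001 µM (from 10 mM DMSO stock diluted in medium; vehicle 1% DMSO in PBS). MTT at 0.5 mg/mL was added for 4 h, formazan dissolved in DMSO, and A570 read. IC50 given as mean ± SD of three independent experiments.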

For test [2], the system named is A549. Description: Induction of apoptosis in human A549 cells assessed as necrotic cells at 30 nM after 12 hrs by Annexin-V FITC/propidium iodide staining based flow cytometric analysis (reference value: 1.28%). Format: functional. Background: Flow cytometry measures light scatter and fluorescence of single cells or particles in a stream.
Test [3] has as its system A549. Put plainly: Cell cycle arrest in human A549 cells assessed as accumulation at G1 phase at 60 nM after 24 hrs by propidium iodide/RNase A staining-based flow cytometric analysis (reference value: 57.41%). In kind it is functional.
The subject of test [4] is A549. Put plainly: Cell cycle arrest in human A549 cells assessed as accumulation at G2 phase at 90 nM after 24 hrs by propidium iodide/RNase A staining-based flow cytometric analysis (reference value: 30.02%). In kind it is functional.
For test [5], the system named is A549. Description: Induction of apoptosis in human A549 cells assessed as late apoptotic cells at 60 nM after 12 hrs by Annexin-V FITC/propidium iodide staining based flow cytometric analysis (reference value: 1.22%). Format: functional.
Test [6] concerns A549. Put plainly: Induction of apoptosis in human A549 cells assessed as viable cells at 30 nM after 12 hrs by Annexin-V FITC/propidium iodide staining based flow cytometric analysis (reference value: 97.18%). In kind it is functional. Particulars: A549, 12 h, read-out: Activity.
The test system of test [7] is A549. Description: Induction of apoptosis in human A549 cells assessed as increase in caspase9 expression by Western blot analysis. In kind it is functional, cell-based. A digest of the protocol:
(§1)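 A549 treated 30, 60 and 90 nM for 24 h; lysates normalized by BCA, 30 μg protein denatured in SDS buffer at 100 °C 8 min, SDS-PAGE, PVDF transfer, blocked in 5% milk/TBS-0.05% Tween 2 h, primary antibodies overnight at 4 °C, HRP anti-rabbit IgG 2 h, ECL detection; β-actin loading control.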
(Immunoblotting shows a protein as a band on a membrane.)

Test [8] concerns A549. Put plainly: Induction of apoptosis in human A549 cells assessed as late apoptotic cells at 60 nM after 24 hrs by Annexin-V FITC/propidium iodide staining based flow cytometric analysis. In kind it is functional. The method, boiled down:
(§2)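 Time-course: A549 (2×10^5 cells/well, grown overnight) exposed to 60 nM for 6, 12 or 24 h; untreated control. Cells trypsinized, washed in cold PBS, stained 15 min with Annexin V-FITC in binding buffer, then PI, and read by flow cytometry; duplicate experiments.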

Test [9] concerns A549. Description: Cell cycle arrest in human A549 cells assessed as accumulation at G1 phase at 30 nM after 24 hrs by propidium iodide/RNase A staining-based flow cytometric analysis (reference value: 57.41%). Format: functional.
In test [10] the test system is A549. Put plainly: Induction of apoptosis in human A549 cells assessed as increase in caspase3 expression by Western blot analysis. Format: functional, cell-based. The method, boiled down: as §1
Test [11] relates to A549. Description: Induction of apoptosis in human A549 cells assessed as early apoptotic cells at 30 nM after 12 hrs by Annexin-V FITC/propidium iodide staining based flow cytometric analysis (reference value: 0.32%). Format: functional.
Test [12] relates to A549. Put plainly: Induction of apoptosis in human A549 cells assessed as late apoptotic cells at 90 nM after 12 hrs by Annexin-V FITC/propidium iodide staining based flow cytometric analysis (reference value: 1.22%). In kind it is functional.
The subject of test [13] is A549. Put plainly: Inhibition of colony formation in human A549 cells at 10 to 20 nM incubated for 3 days followed by further incubation in drug-free medium and measured after 15 days by crystal violet staining-based inverted microscopic analysis. Format: functional, cell-based. A digest of the protocol:
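500 A549 cells/well incubated 24 h, then treated with 5, 10 or 20 nM for 3 days, followed by drug-free medium changed every 3 days. At day 15 after plating, colonies fixed in 95% ethanol 15 min, stained with 0.1% crystal violet, counted (colony = over 100 cells); mean ± SD of three independent experiments.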

Test [14] relates to A549. Description: Induction of apoptosis in human A549 cells assessed as nuclear fragmentation at 90 nM after 24 hrs by […] staining-based confocal laser scanning microscopic analysis. In kind it is functional, cell-based. A digest of the protocol:
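A549 exposed to 30, 60 and 90 nM for 24 h, stained with Hoechst 33342, imaged by confocal laser scanning microscopy; strongly blue-fluorescent nuclei scored as apoptotic.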

In test [15] the test system is A549. Put plainly: Induction of apoptosis in human A549 cells assessed as viable cells at 60 nM after 12 hrs by Annexin-V FITC/propidium iodide staining based flow cytometric analysis (reference value: 97.18%). Format: functional. Particulars: A549, 12 h, read-out: Activity.
Test [16] concerns A549. Put plainly: Cell cycle arrest in human A549 cells assessed as accumulation at S phase at 30 nM after 24 hrs by propidium iodide/RNase A staining-based flow cytometric analysis (reference value: 12.57%). In kind it is functional.
For test [17], the system named is A549. Put plainly: Induction of apoptosis in human A549 cells assessed as viable cells at 60 nM after 6 hrs by Annexin-V FITC/propidium iodide staining based flow cytometric analysis. Particulars: A549, 6 h, read-out: Activity. In kind it is functional. A digest of the protocol: as §2
Test [18] has as its system A549. Description: Induction of apoptosis in human A549 cells assessed as early apoptotic cells at 60 nM after 12 hrs by Annexin-V FITC/propidium iodide staining based flow cytometric analysis (reference value: 0.32%). Format: functional.

Regarding `COc1cc(C[C@H]2NC(=O)[C@H](C(C)C)N(C)C(=O)/C(C)=C/C[C@@H](OC)/C(C)=C/C=C/[C@@H](C)[C@@H](c3ccccc3)OC(=O)[C@H](C(C)C)NC2=O)ccc1O`, in [1], the half-inhibitory concentration (IC50) (in general, the concentration that gives 50% inhibition) turned out to be 4.3 nM. Also, the Activity is 9.87% in test [2]; 44.44% in test [3]; 57.73% in [4]; 20.03% in test [5]; “Dose-dependent effect” in test [7]; 29.03% in test [8]. Also, the Activity in test [9] was 49.14%; in [10], “Dose-dependent effect”; in test [11], 1.21%; in test [12], 28.22%; in test [16], 13.21%; in [18], 3.55%. Besides, the viability at 0.03 µM in [6] stood at 75.3%. Moreover, the inhibition entry in test [13] was “Active”. Moreover, the result in test [14] was Active. Further, the viability at 0.06 µM stood at 66.2% in [15] and 92.3% in test [17].
